Reference: ChEMBL document CHEMBL3244044, “Synthesis and antitumor activity of halogen-substituted 4-(3,3-dimethyl-1-triazeno)quinolines” (J Med Chem, 1978)

Legend:
P388 [1] = assay: Antitumor activity against mouse P388 cells allografted mouse assessed as host survival at 50 mg/kg, ip qd for 9 days relative to control; format: functional; conditions: route intraperitoneal
Method in brief: (§1)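 NCI protocol: groups of five to ten mice inoculated ip with approximately 10^6 P-388 or L1210 cells. Drug given over a range of dose levels starting 24 h after implantation, once daily for 9 consecutive days. Survival expressed as %T/C = (average survival of treated)/(average survival of control) × 100.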

Mus musculus [2] = assay: Toxicity in mouse P388 cells allografted mouse at 20 mg/kg, ip qd for 9 days; format: organism-based; set-up: dose 20 mg/kg, route intraperitoneal; conditions: in vivo, 216 h
Method in brief: (§2)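 NCI protocol. Groups of five to ten mice were inoculated intraperitoneally with about 10^6 tumor cells. Drug was given ip once daily for 9 consecutive days, starting 24 h after tumor implantation, over a range of dose levels. Toxicity was read as the average body weight change at the end of drug treatment.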

Mus musculus [3] = assay: Toxicity in mouse L1210 cells allografted mouse at 40 mg/kg, ip qd for 9 days; format: organism-based; set-up: dose 40 mg/kg, route intraperitoneal; conditions: in vivo, 216 h
Method in brief: (§3)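 Groups of five to ten mice were inoculated ip with about 10^6 L1210 cells and dosed once daily for 9 consecutive days beginning 24 h post-implantation. Toxicity was taken as the average body weight change at the end of drug treatment.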

Mus musculus [4] = assay: Toxicity in mouse L1210 cells allografted mouse at 30 mg/kg, ip qd for 9 days; format: organism-based; set-up: dose 30 mg/kg, route intraperitoneal; conditions: in vivo, 216 h; method in brief: as §3
L1210 [5] = assay: Antitumor activity against mouse L1210 cells allografted mouse assessed as host survival at 30 mg/kg, ip qd for 9 days relative to control; format: functional; conditions: route intraperitoneal; method in brief: as §1
P388 [6] = assay: Antitumor activity against mouse P388 cells allografted mouse assessed as host survival at 40 mg/kg, ip qd for 9 days relative to control; format: functional; conditions: route intraperitoneal; method in brief: as §1
P388 [7] = assay: Antitumor activity against mouse P388 cells allografted mouse assessed as host survival at 30 mg/kg, ip qd for 9 days relative to control; format: functional; conditions: route intraperitoneal; method in brief: as §1
Mus musculus [8] = assay: Toxicity in mouse P388 cells allografted mouse at 50 mg/kg, ip qd for 9 days; format: organism-based; set-up: dose 50 mg/kg, route intraperitoneal; conditions: in vivo, 216 h; method in brief: as §2
L1210 [9] = assay: Antitumor activity against mouse L1210 cells allografted mouse assessed as host survival at 40 mg/kg, ip qd for 9 days relative to control; format: functional; conditions: route intraperitoneal; method in brief: as §1
[10] = Binding affinity to synthetic melanin at 5.8 mg/100 mL after 15 mins by UV-spectroscopic analysis; format: physicochemical; conditions: 0.25 h
Method in brief: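 Synthetic melanin was made from DL-Dopa with tyrosinase in 0.1 M phosphate pH 6.6 at 37 °C for 4 h. Melanin suspension (1.1 mg dry weight) was mixed with phosphate buffer (0.05 M, pH 6.4, 5% Me2SO), water, and 1 mL of drug solution (5.8 mg/100 mL). The mixture was shaken 15 min at room temperature and filtered. Unbound drug in the filtrate was measured by UV against a drug-free blank.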

Mus musculus [11] = assay: Toxicity in mouse P388 cells allografted mouse at 40 mg/kg, ip qd for 9 days; format: organism-based; set-up: dose 40 mg/kg, route intraperitoneal; conditions: in vivo, 216 h; method in brief: as §2
P388 [12] = assay: Antitumor activity against mouse P388 cells allografted mouse assessed as host survival at 20 mg/kg, ip qd for 9 days relative to control; format: functional; conditions: route intraperitoneal; method in brief: as §1
Mus musculus [13] = assay: Toxicity in mouse P388 cells allografted mouse at 30 mg/kg, ip qd for 9 days; format: organism-based; set-up: dose 30 mg/kg, route intraperitoneal; conditions: in vivo, 216 h; method in brief: as §2
Mus musculus [14] = assay: Toxicity in mouse P388 cells allografted mouse at 10 mg/kg, ip qd for 9 days; format: organism-based; set-up: dose 10 mg/kg, route intraperitoneal; conditions: in vivo, 216 h; method in brief: as §2
P388 [15] = assay: Antitumor activity against mouse P388 cells allografted mouse assessed as host survival at 10 mg/kg, ip qd for 9 days relative to control; format: functional; conditions: route intraperitoneal; method in brief: as §1
L1210 [16] = assay: Antitumor activity against mouse L1210 cells allografted mouse assessed as host survival at 20 mg/kg, ip qd for 9 days relative to control; format: functional; conditions: route intraperitoneal; method in brief: as §1
Mus musculus [17] = assay: Toxicity in mouse L1210 cells allografted mouse at 20 mg/kg, ip qd for 9 days; format: organism-based; set-up: dose 20 mg/kg, route intraperitoneal; conditions: in vivo, 216 h; method in brief: as §3
Mus musculus [18] = assay: Toxicity in mouse B16 cells allografted mouse at 18 mg/kg, ip qd for 9 days; format: organism-based; set-up: dose 18 mg/kg, route intraperitoneal; conditions: in vivo, 216 h
Method in brief: (§4)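 Mice bearing B16 melanoma, dosed ip once daily for 9 days from 24 h after tumor implantation. Toxicity is recorded as the average body weight change at the end of drug treatment.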

Mus musculus [19] = assay: Toxicity in mouse B16 cells allografted mouse at 50 mg/kg, ip qd for 9 days; format: organism-based; set-up: dose 50 mg/kg, route intraperitoneal; conditions: in vivo, 216 h; method in brief: as §4
B16 [20] = assay: Antitumor activity against mouse B16 cells allografted mouse assessed as host survival at 50 mg/kg, ip qd for 9 days relative to control; format: functional; conditions: route intraperitoneal
Method in brief: (§5)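 B16 melanoma-bearing mice given drug ip once daily for 9 days, starting 24 h after tumor implantation. Read-out is average survival in days, expressed as %T/C = (average survival of treated mice)/(average survival of control mice) × 100.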

B16 [21] = assay: Antitumor activity against mouse B16 cells allografted mouse assessed as host survival at 30 mg/kg, ip qd for 9 days relative to control; format: functional; conditions: route intraperitoneal; method in brief: as §5
Mus musculus [22] = assay: Toxicity in mouse B16 cells allografted mouse at 30 mg/kg, ip qd for 9 days; format: organism-based; set-up: dose 30 mg/kg, route intraperitoneal; conditions: in vivo, 216 h; method in brief: as §4
B16 [23] = assay: Antitumor activity against mouse B16 cells allografted mouse assessed as host survival at 18 mg/kg, ip qd for 9 days relative to control; format: functional; conditions: route intraperitoneal; method in brief: as §5
Mus musculus [24] = assay: Toxicity in mouse P388 cells allografted mouse at 80 mg/kg, ip qd for 9 days; format: organism-based; set-up: dose 80 mg/kg, route intraperitoneal; conditions: in vivo, 216 h; method in brief: as §2
L1210 [25] = assay: Antitumor activity against mouse L1210 cells allografted mouse assessed as host survival at 90 mg/kg, ip qd for 9 days relative to control; format: functional; conditions: route intraperitoneal; method in brief: as §1
P388 [26] = assay: Antitumor activity against mouse P388 cells allografted mouse assessed as host survival at 80 mg/kg, ip qd for 9 days relative to control; format: functional; conditions: route intraperitoneal; method in brief: as §1
Mus musculus [27] = assay: Toxicity in mouse P388 cells allografted mouse at 60 mg/kg, ip qd for 9 days; format: organism-based; set-up: dose 60 mg/kg, route intraperitoneal; conditions: in vivo, 216 h; method in brief: as §2
P388 [28] = assay: Antitumor activity against mouse P388 cells allografted mouse assessed as host survival at 60 mg/kg, ip qd for 9 days relative to control; format: functional; conditions: route intraperitoneal; method in brief: as §1
Mus musculus [29] = assay: Toxicity in mouse L1210 cells allografted mouse at 90 mg/kg, ip qd for 9 days; format: organism-based; set-up: dose 90 mg/kg, route intraperitoneal; conditions: in vivo, 216 h; method in brief: as §2
L1210 [30] = assay: Antitumor activity against mouse L1210 cells allografted mouse assessed as host survival at 70 mg/kg, ip qd for 9 days relative to control; format: functional; conditions: route intraperitoneal; method in brief: as §1
Mus musculus [31] = assay: Toxicity in mouse L1210 cells allografted mouse at 70 mg/kg, ip qd for 9 days; format: organism-based; set-up: dose 70 mg/kg, route intraperitoneal; conditions: in vivo, 216 h; method in brief: as §3
L1210 [32] = assay: Antitumor activity against mouse L1210 cells allografted mouse assessed as host survival at 80 mg/kg, ip qd for 9 days relative to control; format: functional; conditions: route intraperitoneal; method in brief: as §1
Mus musculus [33] = assay: Toxicity in mouse L1210 cells allografted mouse at 80 mg/kg, ip qd for 9 days; format: organism-based; set-up: dose 80 mg/kg, route intraperitoneal; conditions: in vivo, 216 h; method in brief: as §2

Structure (SMILES)	T/C (P388 [1])	Activity (Mus musculus [2])	Activity (Mus musculus [3])	Activity (Mus musculus [4])	T/C (L1210 [5])	T/C (P388 [6])	T/C (P388 [7])	Activity (Mus musculus [8])	T/C (L1210 [9])	Activity [10]	Activity (Mus musculus [11])	T/C (P388 [12])	Activity (Mus musculus [13])	T/C (L1210 [16])	Activity (Mus musculus [17])	other results
CN(C)/N=N\c1ccnc2ccc(Br)cc12	131%	18%	-5.8%	-1%	150%	111%	127%	-8.9%	154%	55.3%	-3.5%	123%				
CN(C)/N=N\c1ccnc2cc(Br)ccc12	125%		-2.8%	10%	129%	133%	133%	-15.1%	141%	57.3%	-8.9%		-2.4%			
CN(C)/N=N\c1ccnc2ccc(Cl)cc12		0.8%		-10%	156%		137%			41%		139%	-12.9%	146%	1%	Activity (Mus musculus [14]): -3.1%; T/C (P388 [15]): 129%
CN(C)/N=N\c1ccnc2cc(Cl)ccc12				-1%	152%	119%	137%			48%	-22.6%		-16.3%	154%	5.1%	
CN(C)/N=N\c1ccnc2c(Cl)cccc12		-2.1%	-4.9%	0%	165%		167%		155%	56.4%		172%	-15%			Activity (Mus musculus [18]): -0.3%; Activity (Mus musculus [19]): -3.9%; Survival (B16 [20]): 20.8 days; T/C (B16 [20]): 99%; Survival (B16 [21]): 21.3 days; T/C (B16 [21]): 101%; Activity (Mus musculus [22]): -2.9%; Survival (B16 [23]): 21.6 days; T/C (B16 [23]): 103%
CN(C)/N=N\c1ccnc2ccc(I)cc12						117%				60.6%	10.5%					Activity (Mus musculus [24]): 7.1%; T/C (L1210 [25]): 158%; T/C (P388 [26]): 123%; Activity (Mus musculus [27]): 2.6%; T/C (P388 [28]): 133%; Activity (Mus musculus [29]): -6.4%; T/C (L1210 [30]): 148%; Activity (Mus musculus [31]): -23.8%; T/C (L1210 [32]): 160%; Activity (Mus musculus [33]): -8.2%
